Published values pooled from the literature.
Lines come from different studies, so protocols differ.
Target: Serine/threonine-protein kinase MAK (MAK, Homo sapiens, UniProt P20794)
One construct used (P20794 1-623): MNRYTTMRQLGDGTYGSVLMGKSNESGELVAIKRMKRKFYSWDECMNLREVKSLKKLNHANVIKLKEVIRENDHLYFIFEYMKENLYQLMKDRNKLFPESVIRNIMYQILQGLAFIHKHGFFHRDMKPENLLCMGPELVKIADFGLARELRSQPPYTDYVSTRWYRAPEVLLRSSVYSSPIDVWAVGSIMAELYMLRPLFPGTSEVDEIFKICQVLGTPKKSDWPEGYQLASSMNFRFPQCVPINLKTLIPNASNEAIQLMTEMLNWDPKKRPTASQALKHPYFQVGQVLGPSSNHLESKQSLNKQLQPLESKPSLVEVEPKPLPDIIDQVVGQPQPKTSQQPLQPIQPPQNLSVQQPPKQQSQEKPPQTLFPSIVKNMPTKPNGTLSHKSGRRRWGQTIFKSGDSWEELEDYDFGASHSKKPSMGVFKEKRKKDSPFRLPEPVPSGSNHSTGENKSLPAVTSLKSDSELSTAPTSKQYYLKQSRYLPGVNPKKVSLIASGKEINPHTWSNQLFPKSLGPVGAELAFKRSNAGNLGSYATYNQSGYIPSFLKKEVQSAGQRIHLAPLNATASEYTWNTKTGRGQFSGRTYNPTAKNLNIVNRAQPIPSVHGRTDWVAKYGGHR

Structure (SMILES) | test | conditions | remaining binding [%]
O=C(c1ccc(Nc2ncc(Cl)c(-c3ccc(Cl)s3)n2)cc1)N1CCC(N2CCCC2)CC1 | binding, competition with immobilised ligand | 1 µM | 85
c1cncc(-c2cccc(Nc3nccc(NC4CCCCC4)n3)c2)c1 | binding, competition with immobilised ligand | 10 µM | 61
O=C(Nc1c[nH]nc1C(=O)NC1CCNCC1)c1cc(F)cc(F)c1 | binding, competition with immobilised ligand | 1 µM | 78
CO[C@H]1CC[C@H](CNc2ccc(S(=O)(=O)NC(=O)c3ccc(N4CCN(CC5=C(c6ccc(Cl)cc6)CC(C)(C)CC5)CC4)cc3Oc3cnc4[nH]ccc4c3)cc2[N+](=O)[O-])CC1 | cell-free assay, competition with immobilised ligand | 1 µM | 90
O=C(c1ccc(Nc2nccc(-c3cc4ccccc4s3)n2)cc1)N1CCC(N2CCCC2)CC1 | binding, competition with immobilised ligand | 1 µM | 100
NS(=O)(=O)c1cc(NC(=O)Cc2ccccc2)ccc1Oc1cccc(Cl)c1 | cell-free assay, competition with immobilised ligand | 1 µM | 100
CC1CCCN1c1nccc(-c2cnn3ncccc23)n1 (stereo not shown) | binding | 1 µM | 100
FC(F)(F)Oc1cccc(-c2cnc3ccc(-c4ccncc4)nn23)c1 | cell-free assay, competition with immobilised ligand | 5 µM | 99
O=C(NCCCN1CCOCC1)c1ccc(Nc2ncc(Cl)c(-c3ccc(Cl)s3)n2)cc1 | binding, competition with immobilised ligand | 1 µM | 100
CNC(=O)Nc1ccc2c(c1)[C@@]1(CC2)OC(=O)N(CC(=O)N(Cc2ccc(F)cc2)[C@@H](C)C(F)(F)F)C1=O | cell-free assay, competition with immobilised ligand | 1 µM | 100
CN(CCCC(F)(F)F)c1nccc(-c2cnn3ncccc23)n1 | binding | 1 µM | 100
CCC(=O)N[C@H]1CC[C@@H](C(=O)N(C)c2ccc(-c3nc4ccccc4o3)cc2)C1 | cell-free assay, competition with immobilised ligand | 1 µM | 85
COc1ccnn2ncc(-c3ccnc(N(C)C)n3)c12 | binding | 1 µM | 100
O=C(Nc1cnc(Oc2ccc(F)cc2)nc1)N1CCc2ncccc2[C@@H]1c1ccc(F)cc1 | cell-free assay, competition with immobilised ligand | 1 µM | 100
CN(C)c1nccc(-c2cnn3ncccc23)n1 | binding | 1 µM | 100
C[C@@H](c1ccc(-n2cnc3c(N)ncnc32)cc1)N1CCc2nn(C)c(Cc3ccccc3)c2C1=O | binding, competition with immobilised ligand | 0.1 µM | 82
CN(C)c1nccc(-c2cnc3ncccn23)n1 | binding | 1 µM | 100
O=C1CCc2cc(Nc3cc(OC4CCOCC4)c([N+](=O)[O-])cc3Cl)ccc2N1 | cell-free assay, competition with immobilised ligand | 1 µM | 100
C[C@H]1CCN(c2nccc(-c3cnn4ncccc34)n2)C1 | binding | 1 µM | 66
COc1cnc(Nc2cccc(S(N)(=O)=O)c2)nc1N1CCN(c2ccccc2)CC1 | binding, competition with immobilised ligand | 1 µM | 100
N[C@H]1CCN(c2nccc(-c3cnn4ncccc34)n2)C1 | binding | 1 µM | 78
CNC(=O)[C@@H]1CC[C@@H](n2c(-c3ccc4cnccc4c3)nc3ccc(C(=O)NCc4cccc(C(N)=O)c4)cc32)C1 | binding, competition with immobilised ligand | 1 µM | 80
